Results as given in ChEMBL document CHEMBL1275561, “In vitro activities of doripenem, a new broad-spectrum carbapenem, against recently collected clinical anaerobic isolates, with emphasis on the Bacteroides fragilis group” (2008).
≈ marks a conversion by molar mass, not a printed value.

Assays:
Type in all cases: functional
[1] = tested on: Parabacteroides distasonis; experiment: Antimicrobial activity against Bacteroides distasonis by agar dilution method
Method in brief: (§1)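 CLSI agar dilution on enriched brucella agar (5% lysed defibrinated sheep blood, 1 μg/ml vitamin K1), with drug plates made on the test day. Log-phase cells were adjusted to 0.5 McFarland, and about 10^5 CFU/spot was delivered by Steers replicator. Plates were incubated anaerobically at 37°C for 48 h. MIC was the lowest concentration giving a marked growth change versus the control plate. Controls were B. fragilis ATCC 25285 and B. thetaiotaomicron ATCC 29741.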

Bacteroides caccae [2] = experiment: Antimicrobial activity against Bacteroides caccae assessed as resistant isolates by agar dilution method
Method in brief: (§2)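 CLSI agar dilution on enriched brucella agar (5% lysed defibrinated sheep blood, 1 μg/ml vitamin K1), plates made on test day. Log-phase inocula adjusted to 0.5 McFarland; about 10^5 CFU/spot by Steers replicator. Incubated anaerobically at 37°C for 48 h. MIC was the lowest concentration giving a marked change in growth versus the drug-free control plate. Resistance rates used CLSI anaerobe breakpoints. Controls were B. fragilis ATCC 25285 and B. thetaiotaomicron ATCC 29741.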

Bacteroides caccae [3] = experiment: Antimicrobial activity against Bacteroides caccae by agar dilution method; method in brief: as §1
[4] = tested on: Parabacteroides distasonis; experiment: Antimicrobial activity against Bacteroides distasonis assessed as resistant isolates by agar dilution method; method in brief: as §2
Bacteroides fragilis [5] = experiment: Antimicrobial activity against Bacteroides fragilis by agar dilution method; method in brief: as §1
Bacteroides fragilis [6] = experiment: Antimicrobial activity against Bacteroides fragilis assessed as resistant isolates by agar dilution method; method in brief: as §2
Bacteroides ovatus [7] = experiment: Antimicrobial activity against Bacteroides ovatus by agar dilution method; method in brief: as §1
Bacteroides ovatus [8] = experiment: Antimicrobial activity against Bacteroides ovatus assessed as resistant isolates by agar dilution method; method in brief: as §2
[9] = tested on: Bacteroides thetaiotaomicron; experiment: Antimicrobial activity against Bacteroides thetaiotaomicron by agar dilution method; method in brief: as §1
[10] = tested on: Bacteroides thetaiotaomicron; experiment: Antimicrobial activity against Bacteroides thetaiotaomicron assessed as resistant isolates by agar dilution method; method in brief: as §2
Bacteroides uniformis [11] = experiment: Antimicrobial activity against Bacteroides uniformis by agar dilution method; method in brief: as §1
Bacteroides uniformis [12] = experiment: Antimicrobial activity against Bacteroides uniformis assessed as resistant isolates by agar dilution method; method in brief: as §2
Phocaeicola vulgatus [13] = experiment: Antimicrobial activity against Bacteroides vulgatus by agar dilution method; method in brief: as §1
Phocaeicola vulgatus [14] = experiment: Antimicrobial activity against Bacteroides vulgatus assessed as resistant isolates by agar dilution method; method in brief: as §2
Bacteroides eggerthii [15] = experiment: Antimicrobial activity against Bacteroides eggerthii by agar dilution method; method in brief: as §1
Bacteroides eggerthii [16] = experiment: Antimicrobial activity against Bacteroides eggerthii assessed as resistant isolates by agar dilution method; method in brief: as §2
Parabacteroides merdae [17] = experiment: Antimicrobial activity against Bacteroides merdae by agar dilution method; method in brief: as §1
Parabacteroides merdae [18] = experiment: Antimicrobial activity against Bacteroides merdae assessed as resistant isolates by agar dilution method; method in brief: as §2
Bacteroides nordii [19] = experiment: Antimicrobial activity against Bacteroides nordii by agar dilution method; method in brief: as §1
Bacteroides nordii [20] = experiment: Antimicrobial activity against Bacteroides nordii assessed as resistant isolates by agar dilution method; method in brief: as §2
Clostridioides difficile = experiment: Antimicrobial activity against Clostridium difficile by agar dilution method
Clostridium perfringens = experiment: Antimicrobial activity against Clostridium perfringens by agar dilution method
[Clostridium] innocuum [21] = Antimicrobial activity against Clostridium innocuum by agar dilution method
[Clostridium] innocuum [22] = Antimicrobial activity against Clostridium innocuum assessed as resistant isolates by agar dilution method; conditions: pooled result: one value given for 4 cell lines, strains, targets or settings
[23] = tested on: Clostridium paraputrificum; experiment: Antimicrobial activity against Clostridium paraputrificum by agar dilution method
Clostridium subterminale = experiment: Antimicrobial activity against Clostridium subterminale by agar dilution method
Clostridium tertium = experiment: Antimicrobial activity against Clostridium tertium by agar dilution method
Finegoldia magna [24] = experiment: Antimicrobial activity against Finegoldia magna by agar dilution method
Method in brief: (§3)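 Gram-positive anaerobes were tested by CLSI agar dilution on brucella agar enriched with 5% lysed defibrinated sheep blood and 1 μg/ml vitamin K1. Inoculum was log-phase growth at 0.5 McFarland, about 10^5 CFU/spot by replicator. Incubation was anaerobic, 37°C, 48 h. MIC was the lowest concentration with a marked growth change versus the drug-free plate. Eubacterium lentum ATCC 43055 was the control, and tests were repeated if it fell outside the CLSI range.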

Finegoldia magna [25] = experiment: Antimicrobial activity against Finegoldia magna assessed as resistant isolates by agar dilution method
Method in brief: (§4)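 Agar dilution following CLSI on brucella agar with 5% lysed defibrinated sheep blood and 1 μg/ml vitamin K1, plates made on test day. Log-phase cells at 0.5 McFarland, about 10^5 CFU/spot by Steers replicator, 48 h anaerobic at 37°C. MIC read as the lowest concentration causing a marked growth change versus control. Resistance counted by CLSI anaerobe breakpoints. Eubacterium lentum ATCC 43055 served as control.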

[26] = tested on: Peptoniphilus asaccharolyticus; experiment: Antimicrobial activity against Peptoniphilus asaccharolyticus by agar dilution method; method in brief: as §3
[27] = tested on: Peptoniphilus asaccharolyticus; experiment: Antimicrobial activity against Peptoniphilus asaccharolyticus assessed as resistant isolates by agar dilution method; conditions: pooled result: one value given for 4 cell lines, strains, targets or settings; method in brief: as §4
Parvimonas micra = experiment: Antimicrobial activity against Micromonas micros by agar dilution method; method in brief: as §3
Anaerococcus prevotii = experiment: Antimicrobial activity against Anaerococcus prevotii by agar dilution method; method in brief: as §3
Peptostreptococcus sp. = experiment: Antimicrobial activity against Peptostreptococcus sp. by agar dilution method
Method in brief: (§5)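 Log-phase isolates were adjusted to 0.5 McFarland, and about 10^5 CFU/spot was delivered by Steers replicator. Plates were incubated anaerobically at 37°C for 48 h. MIC was the lowest concentration giving a marked growth change versus the control plate. Eubacterium lentum ATCC 43055 was the QC strain, with repeats when out of range.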

Cutibacterium acnes [28] = experiment: Antimicrobial activity against Propionibacterium acnes by agar dilution method; method in brief: as §5
Cutibacterium acnes [29] = experiment: Antimicrobial activity against Propionibacterium acnes assessed as resistant isolates by agar dilution method; method in brief: as §4
Propionibacterium [30] = experiment: Antimicrobial activity against Propionibacterium sp. by agar dilution method; method in brief: as §5
Propionibacterium [31] = experiment: Antimicrobial activity against Propionibacterium sp. assessed as resistant isolates by agar dilution method; method in brief: as §4

Compound: C[C@@H](O)[C@H]1C(=O)N2C(C(=O)O)=C(SCCNC=N)C[C@H]12 [IMIPENEM ANHYDROUS]
- MIC50 [1]: 0.25 mg/L (≈ 0.835 µM)
- MIC90 [1]: 2 mg/L (≈ 6.68 µM)
- Activity (Bacteroides caccae [2]): 0%
- MIC50 (Bacteroides caccae [3]): 0.5 mg/L (≈ 1.67 µM)
- MIC90 (Bacteroides caccae [3]): 2 mg/L (≈ 6.68 µM)
- Activity [4]: 0%
- MIC50 (Bacteroides fragilis [5]): 0.5 mg/L (≈ 1.67 µM)
- MIC90 (Bacteroides fragilis [5]): 1 mg/L (≈ 3.34 µM)
- Activity (Bacteroides fragilis [6]): 1%
- MIC50 (Bacteroides ovatus [7]): 0.5 mg/L (≈ 1.67 µM)
- MIC90 (Bacteroides ovatus [7]): 2 mg/L (≈ 6.68 µM)
- Activity (Bacteroides ovatus [8]): 0%
- MIC50 [9]: 1 mg/L (≈ 3.34 µM)
- MIC90 [9]: 2 mg/L (≈ 6.68 µM)
- Activity [10]: 0%
- MIC50 (Bacteroides uniformis [11]): 1 mg/L (≈ 3.34 µM)
- MIC90 (Bacteroides uniformis [11]): 1 mg/L (≈ 3.34 µM)
- Activity (Bacteroides uniformis [12]): 0%
- MIC50 (Phocaeicola vulgatus [13]): 1 mg/L (≈ 3.34 µM)
- MIC90 (Phocaeicola vulgatus [13]): 2 mg/L (≈ 6.68 µM)
- Activity (Phocaeicola vulgatus [14]): 0%
- MIC50 (Bacteroides eggerthii [15]): 0.5 mg/L (≈ 1.67 µM)
- MIC90 (Bacteroides eggerthii [15]): 1 mg/L (≈ 3.34 µM)
- Activity (Bacteroides eggerthii [16]): 0%
- MIC50 (Parabacteroides merdae [17]): 0.5 mg/L (≈ 1.67 µM)
- MIC90 (Parabacteroides merdae [17]): 1 mg/L (≈ 3.34 µM)
- Activity (Parabacteroides merdae [18]): 0%
- MIC50 (Bacteroides nordii [19]): 0.5 mg/L (≈ 1.67 µM)
- MIC90 (Bacteroides nordii [19]): 1 mg/L (≈ 3.34 µM)
- Activity (Bacteroides nordii [20]): 0%
- MIC (Clostridioides difficile): 2 mg/L (≈ 6.68 µM)
- MIC50 (Clostridium perfringens): 0.5 mg/L (≈ 1.67 µM)
- MIC90 (Clostridium perfringens): 0.5 mg/L (≈ 1.67 µM)
- MIC50 ([Clostridium] innocuum [21]): 2 mg/L (≈ 6.68 µM)
- MIC90 ([Clostridium] innocuum [21]): 2 mg/L (≈ 6.68 µM)
- Activity ([Clostridium] innocuum [22]): 16.7%
- MIC50 [23]: 2 mg/L (≈ 6.68 µM)
- MIC90 [23]: 2 mg/L (≈ 6.68 µM)
- MIC50 (Clostridium subterminale): 2 mg/L (≈ 6.68 µM)
- MIC90 (Clostridium subterminale): 2 mg/L (≈ 6.68 µM)
- MIC50 (Clostridium tertium): 2 mg/L (≈ 6.68 µM)
- MIC90 (Clostridium tertium): 2 mg/L (≈ 6.68 µM)
- MIC50 (Finegoldia magna [24]): 0.25 mg/L (≈ 0.835 µM)
- MIC90 (Finegoldia magna [24]): 0.25 mg/L (≈ 0.835 µM)
- Activity (Finegoldia magna [25]): 0%
- MIC50 [26]: 0.125 mg/L (≈ 0.418 µM)
- MIC90 [26]: 0.5 mg/L (≈ 1.67 µM)
- Activity [27]: 0%
- MIC50 (Parvimonas micra): 0.125 mg/L (≈ 0.418 µM)
- MIC90 (Parvimonas micra): 0.5 mg/L (≈ 1.67 µM)
- MIC50 (Anaerococcus prevotii): 0.125 mg/L (≈ 0.418 µM)
- MIC90 (Anaerococcus prevotii): 0.5 mg/L (≈ 1.67 µM)
- MIC50 (Peptostreptococcus sp.): 0.125 mg/L (≈ 0.418 µM)
- MIC90 (Peptostreptococcus sp.): 0.5 mg/L (≈ 1.67 µM)
- MIC (Cutibacterium acnes [28]): 0.06 mg/L (≈ 0.2 µM)
- MIC50 (Cutibacterium acnes [28]): 0.06 mg/L (≈ 0.2 µM)
- MIC90 (Cutibacterium acnes [28]): 0.06 mg/L (≈ 0.2 µM)
- Activity (Cutibacterium acnes [29]): 0%
- MIC (Propionibacterium [30]): 0.06 mg/L (≈ 0.2 µM)
- MIC50 (Propionibacterium [30]): 0.06 mg/L (≈ 0.2 µM)
- MIC90 (Propionibacterium [30]): 0.25 mg/L (≈ 0.835 µM)
- Activity (Propionibacterium [31]): 0%
